Data published in ChEMBL document CHEMBL3875213, “Quinolines: Microwave-assisted synthesis and their antifungal, anticancer and radical scavenger properties” (Bioorg Med Chem, 2017).
Converted amounts (≈) assume the structure as drawn. The source made the active and inactive calls. No cut-off for these calls is given here.

How the values were obtained:
Type in all cases: functional
[1] = Antioxidant activity assessed as fluorescent light-induced superoxide anion scavenging activity at 160 uM incubated for 10 mins by nitroblue tetrazolium dye based assay
How it was run: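 Superoxide generated photochemically in 50 mM phosphate buffer pH 7.8 with 13 mM L-methionine, 75 µM nitroblue tetrazolium, 100 µM EDTA and 2 µM riboflavin. Compound at 160 µM. 10 min at 25 °C under fluorescent light; dark controls. Read at 575 nm. Resveratrol as positive control; three independent experiments in triplicate.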

[2] = tested on: Candida albicans; assay: Growth inhibition of Candida albicans ATCC 10231 at 31.25 ug/ml incubated for 48 hrs under dark condition by broth microdilution assay relative to amphotericin B; settings: ATCC 10231, 48 h, read-out: GI
How it was run: (§1)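 Yeast broth microdilution (CLSI M27-A3), RPMI-1640, inoculum 1-5 x 10^3 CFU/mL, DMSO ≤1%, 48 h at 30 °C in a moist, dark chamber. […]. Triplicate; amphotericin B as positive control.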

[3] = tested on: Candida albicans; assay: Growth inhibition of Candida albicans ATCC 10231 at 250 ug/ml incubated for 48 hrs under dark condition by broth microdilution assay relative to amphotericin B; settings: ATCC 10231, 48 h, read-out: GI; how it was run: as §1
[4] = Antioxidant activity assessed as DPPH radical scavenging activity incubated for 30 mins under dark condition
How it was run: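 DPPH (100 µM) in ethanolic medium, stirred 30 min in the dark, absorbance at 517 nm. Compound varied from 0 to 160 µg/mL to find the concentration scavenging 50% of radicals. Three independent experiments, each in triplicate.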

[5] = tested on: Candida albicans; assay: Growth inhibition of Candida albicans ATCC 10231 at 3.9 ug/ml incubated for 48 hrs under dark condition by broth microdilution assay relative to amphotericin B; settings: ATCC 10231, 48 h, read-out: GI; how it was run: as §1
[6] = tested on: Candida albicans; assay: Growth inhibition of Candida albicans ATCC 10231 at 62.5 ug/ml incubated for 48 hrs under dark condition by broth microdilution assay relative to amphotericin B; settings: ATCC 10231, 48 h, read-out: GI; how it was run: as §1
[7] = tested on: Candida albicans; assay: Antifungal activity against Candida albicans ATCC 10231 incubated for 48 hrs under dark condition by broth microdilution assay; settings: ATCC 10231, 48 h
How it was run: (§2)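 Broth microdilution per CLSI M27-A3 in RPMI-1640. Inocula adjusted to 1-5 x 10^3 CFU/mL. Stocks in DMSO (≤1%), final 3.9-250.0 µg/mL. Incubated 48 h at 30 °C in a moist, dark chamber, read at OD 405. % inhibition computed from growth and sterility control wells, run in triplicate. MIC80/MIC50 taken from four-parameter logistic concentration-response curves; amphotericin B as positive control.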

[8] = Antifungal activity against Cryptococcus neoformans ATCC 32264 incubated for 48 hrs under dark condition by broth microdilution assay; how it was run: as §2
[9] = tested on: Candida albicans; assay: Growth inhibition of Candida albicans ATCC 10231 at 15.62 ug/ml incubated for 48 hrs under dark condition by broth microdilution assay relative to amphotericin B; settings: ATCC 10231, 48 h, read-out: GI; how it was run: as §1
[10] = tested on: Candida albicans; assay: Growth inhibition of Candida albicans ATCC 10231 at 125 ug/ml incubated for 48 hrs under dark condition by broth microdilution assay relative to amphotericin B; settings: ATCC 10231, 48 h, read-out: GI; how it was run: as §1
[11] = Antioxidant activity assessed as DPPH radical scavenging activity at 160 uM incubated for 30 mins under dark condition
How it was run: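 Compound at 160 µM incubated with 100 µM DPPH in ethanolic medium, stirred in the dark for 30 min, read at 517 nm. Resveratrol as positive control. Three independent experiments, each in triplicate.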

[12] = tested on: Candida albicans; assay: Growth inhibition of Candida albicans ATCC 10231 at 7.81 ug/ml incubated for 48 hrs under dark condition by broth microdilution assay relative to amphotericin B; settings: ATCC 10231, 48 h, read-out: GI; how it was run: as §1
[13] = Antioxidant activity assessed as fluorescent light-induced superoxide anion scavenging activity incubated for 10 mins by nitroblue tetrazolium dye based assay
How it was run: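 Riboflavin/light superoxide system: 50 mM phosphate pH 7.8, 13 mM L-methionine, 75 µM NBT, 100 µM EDTA, 2 µM riboflavin, compound 0-200 µg/mL. Fluorescent light for 10 min at 25 °C, dark controls, scavenging measured at 575 nm. Resveratrol as reference.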

Row | SMILES | Activity [1] | inhibition of growth at 31.25 µg/mL [2] [%] | inhibition of growth at 250 µg/mL [3] [%] | SC50 [4] [µM] | inhibition of growth at 3.9 µg/mL [5] [%] | inhibition of growth at 62.5 µg/mL [6] [%] | MIC50 [7] [µg/mL] | MIC80 [7] [µg/mL] | MIC50 [8] [µg/mL] | MIC80 [8] [µg/mL] | inhibition of growth at 15.62 µg/mL [9] [%] | inhibition of growth at 125 µg/mL [10] [%] | Activity [11] [%] | inhibition of growth at 7.81 µg/mL [12] [%] | SC50 [13] [µM]
1 | Oc1ccc2nc(-c3ccccc3)cc(-c3ccccc3)c2c1 | Active | 0 | 12.2 | > 250 | 0 | 0 | 250 (≈ 841 µM) | > 250 | 125 (≈ 420 µM) | 250 (≈ 841 µM) | 0 | 3.51 | 70 to 85 | 0 | > 250
2 | FC(F)(F)c1ccc2nc(-c3ccccc3)cc(-c3ccccc3)c2c1 |  | 7.83 | 20.1 | 261 | 0 | 8.77 | > 250 | > 250 | 250 (≈ 716 µM) | 250 (≈ 716 µM) | 3.65 | 14 | 45 to 55 | 2.81 | > 250
3 | O=C(O)c1ccc2nc(-c3ccccc3)cc(-c3ccccc3)c2c1 | Active | 11.9 | 57.5 |  | 0 | 22.6 | 250 (≈ 768 µM) | > 250 | 250 (≈ 768 µM) | > 250 | 7.19 | 34.6 |  | 5.63 | 
4 | Fc1ccc2nc(-c3ccccc3)cc(-c3ccccc3)c2c1 | < 10% | 11.8 | 67.5 |  | 0 | 18.4 | 250 (≈ 835 µM) | > 250 | > 250 | > 250 | 4.27 | 34.2 |  | 2.01 | 
5 | CC(C)(C)c1ccc2nc(-c3ccccc3)cc(-c3ccccc3)c2c1 | 50% | 0 | 7.81 | > 250 | 0 | 0 | > 250 | > 250 | 3.9 (≈ 11.6 µM) | 15.6 (≈ 46.2 µM) | 0 | 1.84 |  | 0 | > 250
6 | N#Cc1ccc2nc(-c3ccccc3)cc(-c3ccccc3)c2c1 | Active | 12.7 | 69.9 | 19.5 | 0 | 19.7 | 250 (≈ 816 µM) | > 250 | 125 (≈ 408 µM) | 250 (≈ 816 µM) | 9.26 | 39 | 70 to 85 | 8.25 | 220
7 | CSc1ccc2nc(-c3ccccc3)cc(-c3ccccc3)c2c1 | Active | 16 | 66.3 |  | 4.72 | 21.7 | 250 (≈ 763 µM) | > 250 | 15.6 (≈ 47.6 µM) | 31.2 (≈ 95.3 µM) | 11.2 | 39.2 |  | 11.2 | 
8 | Clc1ccc2nc(-c3ccccc3)cc(-c3ccccc3)c2c1 | < 10% | 20 | 89.8 |  | 0 | 33.1 | > 250 | > 250 | 15.6 (≈ 49.4 µM) | > 250 | 14 | 53.9 |  | 8.07 | 
